In ChEMBL document CHEMBL1125607, “Novel gonadotropin-releasing hormone antagonists: peptides incorporating modified N omega-cyanoguanidino moieties” (J Med Chem, 1991):
pKd: −log10 of the molar value. In brackets after ≈: the same amount, converted by molar mass. Activity calls are given as the source filed them. The rule behind the calls is not given here.

Experiments:
[1] = molecular target: Gonadotropin-releasing hormone receptor (Rattus norvegicus) (UniProt P30969); assay: Antagonist potency at GnRH receptor relative to a standard ([Ac-delta3Pro, DFpa2, DTrp3,6]GnRH).
Rattus norvegicus [2] = assay: Potency (5 mg/rat) using anti-ovulatory assay, expressed as rat ovulating/total number of treated rats measured after sc administration; 2/5; format: functional, organism-based
Rattus norvegicus [3] = assay: Potency (10 mg/rat) using anti-ovulatory assay, expressed as rat ovulating/total number of treated rats measured after sc administration; 0/6; format: functional, organism-based
Rattus norvegicus [4] = species on record: Rattus norvegicus; assay: In vitro histamine release by rat mast cells.; conditions: read-out: ED50 (the source's name)
Rattus norvegicus [5] = assay: Potency (1.0 mg/rat) using anti-ovulatory assay, expressed as rat ovulating/total number of treated rats measured after sc administration; 5/5; format: functional, organism-based
Rattus norvegicus [6] = assay: Potency (2.5 mg/rat) using anti-ovulatory assay, expressed as rat ovulating/total number of treated rats measured after sc administration; 0/7; format: functional, organism-based
Rattus norvegicus [7] = assay: Potency (10 mg/rat) using anti-ovulatory assay, expressed as rat ovulating/total number of treated rats measured after sc administration; 4/4; format: functional, organism-based
Rattus norvegicus [8] = assay: Potency (1 mg/rat) using anti-ovulatory assay, expressed as rat ovulating/total number of treated rats measured after sc administration; 2/8; format: functional, organism-based
[9] = molecular target: T1, Gonadotropin-releasing hormone receptor (Rattus norvegicus, UniProt P30969); assay: In vitro binding affinity of Gonadotropin-releasing hormone antagonist was measured in rat pituitary cell membranes; set-up: species or system Pituitary gland cell, Membrane
T1 sequence (P30969 whole entry): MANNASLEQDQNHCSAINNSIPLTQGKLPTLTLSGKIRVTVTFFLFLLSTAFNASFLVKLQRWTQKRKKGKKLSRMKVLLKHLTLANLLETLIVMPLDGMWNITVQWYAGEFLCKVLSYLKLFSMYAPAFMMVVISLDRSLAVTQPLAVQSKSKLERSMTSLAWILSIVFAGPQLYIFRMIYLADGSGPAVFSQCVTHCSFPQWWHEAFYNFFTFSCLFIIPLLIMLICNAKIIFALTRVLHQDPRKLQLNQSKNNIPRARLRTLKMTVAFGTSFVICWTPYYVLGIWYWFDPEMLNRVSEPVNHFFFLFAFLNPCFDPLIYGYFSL
Method in brief: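 Displacement binding on pituitary cell membranes with [DAla6,NMe-Leu7,Pro9-NHEt]GnRH as standard; analogue KD values calculated from potencies relative to that standard derived from displacement data.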

Rattus norvegicus [10] = assay: Potency (0.5 mg/rat) using anti-ovulatory assay, expressed as rat ovulating/total number of treated rats measured after sc administration; 7/7; format: functional, organism-based
Rattus norvegicus [11] = assay: Potency (2.5 mg/rat) using anti-ovulatory assay, expressed as rat ovulating/total number of treated rats measured after sc administration; 7/9; format: functional, organism-based
Rattus norvegicus [12] = assay: Potency (2.5 mg/rat) using anti-ovulatory assay, expressed as rat ovulating/total number of treated rats measured after sc administration; 5/6; format: functional, organism-based
Rattus norvegicus [13] = assay: Potency (5 mg/rat) using anti-ovulatory assay, expressed as rat ovulating/total number of treated rats measured after sc administration; 1/6; format: functional, organism-based
Rattus norvegicus [14] = assay: Potency (2.5 mg/rat) using anti-ovulatory assay, expressed as rat ovulating/total number of treated rats measured after sc administration; 7/7; format: functional, organism-based
Rattus norvegicus [15] = assay: Potency (5 mg/rat) using anti-ovulatory assay, expressed as rat ovulating/total number of treated rats measured after sc administration; 0/7; format: functional, organism-based
Rattus norvegicus [16] = assay: Potency (2.5 mg/rat) using anti-ovulatory assay, expressed as rat ovulating/total number of treated rats measured after sc administration; 2/9; format: functional, organism-based
Rattus norvegicus [17] = assay: Potency (2.5 mg/rat) using anti-ovulatory assay, expressed as rat ovulating/total number of treated rats measured after sc administration; 1/8; format: functional, organism-based
Rattus norvegicus [18] = assay: Potency (1 mg/rat) using anti-ovulatory assay, expressed as rat ovulating/total number of treated rats measured after sc administration; 6/6; format: functional, organism-based
Rattus norvegicus [19] = assay: Potency (1 mg/rat) using anti-ovulatory assay, expressed as rat ovulating/total number of treated rats measured after sc administration; 5/8; format: functional, organism-based
Rattus norvegicus [20] = assay: Potency (2.5 mg/rat) using anti-ovulatory assay, expressed as rat ovulating/total number of treated rats measured after sc administration; 0/8; format: functional, organism-based
Rattus norvegicus [21] = assay: Potency (0.5 mg/rat) using anti-ovulatory assay, expressed as rat ovulating/total number of treated rats measured after sc administration; 8/18; format: functional, organism-based
Rattus norvegicus [22] = assay: Potency (1 mg/rat) using anti-ovulatory assay, expressed as rat ovulating/total number of treated rats measured after sc administration; 1/17; format: functional, organism-based
Rattus norvegicus [23] = assay: Potency (2.5 mg/rat) using anti-ovulatory assay, expressed as rat ovulating/total number of treated rats measured after sc administration; 5/9; format: functional, organism-based

`CC(C)C[C@H](NC(=O)[C@@H](CCCN=C(N)N)NC(=O)[C@H](Cc1ccc(O)cc1)NC(=O)[C@H](CO)NC(=O)[C@@H](CCCCNc1n[nH]c(N)n1)NC(=O)[C@H](Cc1c[nH]cn1)NC(=O)[C@@H]1CCC(=O)N1)C(=O)N[C@@H](CCCCNC(C)C)C(=O)N1CCC[C@H]1C(=O)N[C@H](C)C(N)=O` was tested, and the Relative potency [1] was 0.3, the Activity (Rattus norvegicus [2]) was “Weak activity” and the Activity (Rattus norvegicus [3]) was “Active”. The EC50 (Rattus norvegicus [4]) was 9.5 µg/mL (≈ 7.12 µM).
With `CCCC/N=C(\NC#N)NCCC[C@@H](NC(=O)[C@H](Cc1c[nH]cn1)NC(=O)[C@@H]1CCC(=O)N1)C(=O)N[C@@H](CO)C(=O)N[C@@H](Cc1ccc(O)cc1)C(=O)N[C@H](Cc1cccnc1)C(=O)N[C@@H](CC(C)C)C(=O)N[C@@H](CCCCNC(C)C)C(=O)N1CCC[C@H]1C(=O)N[C@H](C)C(N)=O` the Relative potency [1] was 1.6, the Activity (Rattus norvegicus [5]) was “inactive” and the Activity (Rattus norvegicus [6]) was “Active”.
`CC(C)C[C@H](NC(=O)[C@@H](Cc1cccnc1)NC(=O)[C@H](Cc1ccc(O)cc1)NC(=O)[C@H](CO)NC(=O)[C@H](Cc1ccc(Nc2n[nH]c(N)n2)cc1)NC(=O)[C@H](Cc1c[nH]cn1)NC(=O)[C@@H]1CCC(=O)N1)C(=O)N[C@@H](CCCCNC(C)C)C(=O)N1CCC[C@H]1C(=O)N[C@H](C)C(N)=O` was tested, and the Relative potency [1] was 0.06 and the Activity (Rattus norvegicus [7]) was “inactive”.
For `CCCC/N=C(\NC#N)NCCCC[C@@H](NC(=O)[C@H](Cc1c[nH]cn1)NC(=O)[C@@H]1CCC(=O)N1)C(=O)N[C@@H](CO)C(=O)N[C@@H](Cc1ccc(O)cc1)C(=O)N[C@H](CCCN=C(N)N)C(=O)N[C@@H](CC(C)C)C(=O)N[C@@H](CCCCNC(C)C)C(=O)N1CCC[C@H]1C(=O)N[C@H](C)C(N)=O`, the Activity (Rattus norvegicus [8]) was “Active”, the Relative potency [1] was 1.4 and the pKd [9] was 8.92. The Activity (Rattus norvegicus [10]) was “inactive” and the EC50 (Rattus norvegicus [4]) was 6 µg/mL (≈ 4.36 µM).
With `CC(C)C[C@H](NC(=O)[C@@H](CCCC/N=C(\NC#N)NC1CCCCC1)NC(=O)[C@H](CCCC/N=C(\NC#N)NC1CCCCC1)NC(=O)[C@H](CO)NC(=O)[C@H](Cc1c[nH]c2ccccc12)NC(=O)[C@H](Cc1c[nH]cn1)NC(=O)[C@@H]1CCC(=O)N1)C(=O)N[C@@H](CCCCNC(C)C)C(=O)N1CCC[C@H]1C(=O)N[C@H](C)C(N)=O` the Relative potency [1] was 0.42 and the Activity (Rattus norvegicus [11]) was “inactive”.
For `CCCC/N=C(\NC#N)NCCCC[C@H](NC(=O)[C@H](CC(C)C)NC(=O)[C@@H](CCCN=C(N)N)NC(=O)[C@H](Cc1ccc(O)cc1)NC(=O)[C@H](CO)NC(=O)[C@@H](Cc1cccnc1)NC(=O)[C@H](Cc1c[nH]cn1)NC(=O)[C@@H]1CCC(=O)N1)C(=O)N1CCC[C@H]1C(=O)N[C@H](C)C(N)=O`, the Relative potency [1] was 1.2, the pKd ([9]; pituitary gland cell) was 9.00 and the Activity (Rattus norvegicus [12]) was “inactive”. The Activity (Rattus norvegicus [13]) was “Active” and the EC50 (Rattus norvegicus [4]) was 3.5 µg/mL (≈ 2.59 µM).
In the case of `CCCC/N=C(/NCCCC[C@H](NC(=O)[C@H](CC(C)C)NC(=O)[C@@H](CCCCNC(=O)c1cccnc1)NC(=O)[C@H](CCCCNC(=O)c1cccnc1)NC(=O)[C@H](CO)NC(=O)[C@H](Cc1c[nH]c2ccccc12)NC(=O)[C@H](Cc1c[nH]cn1)NC(=O)[C@@H]1CCC(=O)N1)C(=O)N1CCC[C@H]1C(=O)N[C@H](C)C(N)=O)NC(N)=O`, the pKd [9] was 9.96, the Activity (Rattus norvegicus [14]) was “inactive” and the Activity (Rattus norvegicus [15]) was “Active”.
For `CC(C)C[C@H](NC(=O)[C@@H](CCC/N=C(\NC#N)NCc1ccccn1)NC(=O)[C@H](CCC/N=C(\NC#N)NCc1ccccn1)NC(=O)[C@H](CO)NC(=O)[C@H](Cc1c[nH]c2ccccc12)NC(=O)[C@H](Cc1c[nH]cn1)NC(=O)[C@@H]1CCC(=O)N1)C(=O)N[C@@H](CCCCNC(C)C)C(=O)N1CCC[C@H]1C(=O)N[C@H](C)C(N)=O`, the Relative potency [1] was 0.9, the pKd [9] was 9.39 and the Activity (Rattus norvegicus [16]) was “Active”.
With `CC(C)C[C@H](NC(=O)[C@@H](CCCCNc1n[nH]c(N)n1)NC(=O)[C@H](Cc1ccc(O)cc1)NC(=O)[C@H](CO)NC(=O)[C@H](CCCCNc1n[nH]c(N)n1)NC(=O)[C@H](Cc1c[nH]cn1)NC(=O)[C@@H]1CCC(=O)N1)C(=O)N[C@@H](CCCCNC(C)C)C(=O)N1CCC[C@H]1C(=O)N[C@H](C)C(N)=O` the Activity (Rattus norvegicus [17]) was “Active”, the Relative potency [1] was 0.6 and the Activity (Rattus norvegicus [18]) was “inactive”.
For `CCCC/N=C(\NC#N)NCCC[C@H](NC(=O)[C@H](CO)NC(=O)[C@H](Cc1c[nH]c2ccccc12)NC(=O)[C@H](Cc1c[nH]cn1)NC(=O)[C@@H]1CCC(=O)N1)C(=O)N[C@H](CCCN/C(=N/CCCC)NC#N)C(=O)N[C@@H](CC(C)C)C(=O)N[C@@H](CCCCNC(C)C)C(=O)N1CCC[C@H]1C(=O)N[C@H](C)C(N)=O`, the Relative potency [1] was 1, the Activity (Rattus norvegicus [19]) was “Weak activity” and the pKd [9] was 8.68. For the same compound, the Activity (Rattus norvegicus [20]) was “Active”.
With `CC(C)C[C@H](NC(=O)[C@@H](Cc1ccc(Nc2n[nH]c(N)n2)cc1)NC(=O)[C@H](Cc1ccc(Nc2n[nH]c(N)n2)cc1)NC(=O)[C@H](CO)NC(=O)[C@H](Cc1c[nH]c2ccccc12)NC(=O)[C@H](Cc1c[nH]cn1)NC(=O)[C@@H]1CCC(=O)N1)C(=O)N[C@@H](CCCCNC(C)C)C(=O)N1CCC[C@H]1C(=O)N[C@H](C)C(N)=O` the Relative potency [1] was 1.3, the Activity (Rattus norvegicus [21]) was “Weak activity” and the Activity (Rattus norvegicus [22]) was “Active”. It also gave an EC50 (Rattus norvegicus [4]) of 50 µg/mL (≈ 33.8 µM).
With `CCCC/N=C(\NC#N)NCCCC[C@H](NC(=O)[C@H](Cc1c[nH]cn1)NC(=O)[C@@H]1CCC(=O)N1)C(=O)N[C@@H](CO)C(=O)N[C@@H](Cc1ccc(O)cc1)C(=O)N[C@H](CCCCN/C(=N/CCCC)NC#N)C(=O)N[C@@H](CC(C)C)C(=O)N[C@@H](CCCCNC(C)C)C(=O)N1CCC[C@H]1C(=O)N[C@H](C)C(N)=O` the Relative potency [1] was 1.4 and the Activity (Rattus norvegicus [23]) was “Weak activity”.
